Experimental data of several laboratories.
Each line is one published result; the experiments were not run side by side.
Effect on: cell growth or viability

SMILES | cell line | assay | conditions | CC50 [µM]
C[C@H]1[C@@H](O)O[C@@H]2O[C@@]3(C)CC[C@H]4[C@H](C)CC[C@@H]1[C@@]24OO3 | J774 | ATP luminescence | 72 h | 51.3
CCN(CC)CCNC(=O)CN1C(=O)Cc2c([nH]c3ccc(Br)cc23)-c2ccc(Cl)cc21 | J774 | WST-1 | 24 h | ≤ 10
Nc1nc2c(ncn2COCCO)c(=O)[nH]1 | HFF | ATP luminescence | 14 days | > 150
O=S(=O)(c1ccc(Cl)cc1)c1nc(-c2ccccc2)oc1S(=O)(=O)c1ccc(Cl)cc1 | HFF | ATP luminescence |  | 86.2
O=c1[nH]c2cc(-c3ccccc3)sc2c(=O)n1O | HFF | MTS | 7 days | > 50
CNC(=O)CN1C(=O)Cc2c([nH]c3ccc(Br)cc23)-c2ccc(Cl)cc21 | J774 | WST-1 | 24 h | ≤ 100
Cc1ccc(-c2nc(C#N)c(N(C)S(=O)(=O)c3ccc(C)cc3)o2)cc1 | HFF | ATP luminescence |  | 83.8
O=C1c2ccccc2C(c2ccccc2F)C(=O)N1O (stereo not shown) | HFF | MTS | 7 days | 26
O=C1Cc2c([nH]c3ccc(Br)cc23)-c2ccc(Cl)cc2N1 | J774 | WST-1 | 24 h | > 200
O=c1[nH]c2cc(-c3ccc(Cl)cc3)ccc2c(=O)n1O | HFF | MTS | 7 days | > 50
O=C(CN1C(=O)Cc2c([nH]c3ccc(Br)cc23)-c2ccc(Cl)cc21)NCCN1CCNCC1 | J774 | WST-1 | 24 h | ≥ 100
O=c1[nH]c2cc(-c3ccccc3)ccc2c(=O)n1O | HFF | MTS | 7 days | 29
CC1CCCN(S(=O)(=O)c2nc(-c3ccc(Br)cc3)oc2-c2ccc(Cl)cc2)C1 (stereo not shown) | HFF | ATP luminescence |  | 41.9
